Experimental data pooled from the literature.
Each line is one published result; the experiments were not run side by side.
Target: Serine/threonine-protein kinase 24 (STK24, Homo sapiens, UniProt Q9Y6E0)

test | system | conditions | endpoint | value | Structure (SMILES)
cell-free assay, competition with immobilised ligand |  | 0.1 µM | remaining binding | 91% | Nc1c(C(=O)NCc2ccc(C(=O)NCCCC3CCCCC3)cc2)cnn1-c1ccccc1
target engagement in cells, inhibitor, chemoproteomics |  | 20 mM | inhibition | -7% | c1ccc(CNc2nc(N3CCOc4ccccc43)nc3c2CCCC3)cc1
enzyme activity, inhibitor |  | 1 µM | inhibition | 6% | CN1CC(Oc2cnc(C#N)cc2-c2ccn3nc(NC(=O)C4CC4)cc3c2)C1
thermal stability, DSF |  | 10 µM | ΔTm | -0.7 °C | Cn1c2c(c3ccc(Cl)c(Cl)c31)C(C#N)C1(CCNCC1)NC2=O (racemic)
cell-free assay |  | 0.5 µM | remaining signal | 102% | COc1cc2ncnc(Nc3ccc(F)c(Cl)c3)c2cc1OCCCN1CCOCC1
cell-free assay |  | 1 µM | remaining signal | 100% | CN(c1nccc(-c2cnn3ncccc23)n1)C1CC1
cell-free assay, competition with immobilised ligand |  | 1 µM | remaining binding | 100% | CC1=C(C#N)C(c2ccc3c(c2)c(NC(=O)c2ccccc2C)nn3C)C(C#N)=C(C)N1
enzyme activity, inhibitor |  | 1 µM | inhibition | 4% | COc1cc(-c2cc(-c3ccc(N4CCNCC4)cc3)cnc2C)cc(OC)c1OC
thermal stability, DSF |  | 10 µM | ΔTm | 0.7 °C | Cn1c2c(Cl)c(Cl)ccc2c2cn[nH]c(=O)c21
cell-free assay, competition with immobilised ligand |  | 1 µM | remaining binding | 87% | N#CC1(c2ccccn2)CCN(Cc2cc(C(=O)N3CCCC3)c(=O)n3ccccc23)CC1
cell-free assay |  | 0.5 µM | remaining signal | 95.2% | Oc1ccc(-c2nc(-c3ccncc3)c(-c3ccc(F)cc3)[nH]2)cc1
enzyme activity, inhibitor |  | 10 µM | inhibition | -46% | CNC(=O)c1cc(Oc2ccc(NC(=O)Nc3ccc(Cl)c(C(F)(F)F)c3)cc2)ccn1
cell-free assay, competition with immobilised ligand |  | 1 µM | remaining binding | 100% | C[C@H](NC(=O)c1cnc2n1[C@](C)(Cc1ccc(C#N)cc1)C(=O)N2c1cc(Cl)c(F)c(Cl)c1)C(=O)NC1(c2ccccn2)CC1
thermal stability, DSF |  | 10 µM | ΔTm | 0 °C | Cn1c2c(c3ccc(Cl)c(Cl)c31)C(C#N)C1(CCN(C(=O)OC(C)(C)C)CC1)NC2=O (racemic)
enzyme activity, inhibitor, radiometric |  | 2 µM | inhibition | -15.6% | Cn1cncc1C1=CN(c2ncnc3[nH]cnc23)CCS1
cell-free assay, competition with immobilised ligand |  | 0.1 µM | remaining binding | 54% | CNC(=O)c1ccc(Nc2ncc(C(F)(F)F)c(NCc3nccnc3N(C)S(C)(=O)=O)n2)cc1
target engagement in cells, inhibitor, chemoproteomics | A-375 | 0.5 µM | inhibition | -36.9% | CCN1CCN(Cc2ccc(NC(=O)c3ccc(C)c(/C=C/c4cnc5[nH]ccc5c4OC)c3)cc2C(F)(F)F)CC1
enzyme activity, inhibitor, radiometric |  | 1 µM | remaining activity | 89% | COc1cc(Nc2cnc(C#N)c(O[C@H](C)CN(C)C)n2)ncc1-c1cnn(C)c1
